The array DNA melting data of Ke et al. (doi:10.1101/2024.01.08.574731)

Columns and labels:
[1] = melting temperature; fluorescence melt of hairpins on a sequencing array, two-state fit, raised by 9.35 °C to match UV melts; conditions: sodium 0.088 M
Method in brief: (§1)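 Folding enthalpy and melting temperature come from bootstrapped two-state fits to Cy3 fluorescence of library hairpins carrying annealed Cy3 and quencher oligos on a sequenced MiSeq flow cell. Imaging was done in 50 mM Na-HEPES pH 8.0, 25 mM NaCl, stepping by 2.5 °C up to 60 °C, and signals were normalised to pre-quench Cy3 and to control constructs. Results of four replicates were combined by inverse variance, and fitted temperatures were raised by 9.35 °C to match UV melts.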

[2] = folding enthalpy; higher = less favourable; fluorescence melt of hairpins on a sequencing array, two-state fit; conditions: sodium 0.088 M
Method in brief: as §1

Sequence	Tm [1]	folding enthalpy [2]
GATCGCGCGAAAGCGATC (((..(((....))))))	60.1 °C	-25.8 kcal/mol
GATCGCGGAAACGCGACC (.(((((....))))).)	49.2 °C	-10.5 kcal/mol
GATCGCTACCGCGATC ((((((....))))))	68.2 °C	-35.1 kcal/mol
GATCGCTAGTGCGATC ((((((....))))))	67 °C	-35.2 kcal/mol
GATCGCTATGGCGATC ((((((....))))))	69.1 °C	-30.2 kcal/mol
GATCGCTCGCGCGATC ((((((....))))))	67.4 °C	-31.7 kcal/mol
GATCGCTCTCGCGATC ((((((....))))))	67.6 °C	-34.2 kcal/mol
GATCGCTCTTGCGATC ((((((....))))))	68 °C	-38.9 kcal/mol
GATCGCTGATGCGATC ((((((....))))))	67.2 °C	-34.8 kcal/mol
GATCGCTGGCGCGATC ((((((....))))))	65.9 °C	-35.7 kcal/mol
GATCGCTGGGCGATC ((((((...))))))	68.8 °C	-35.6 kcal/mol
GATCGCTGGGGCGATC ((((((....))))))	69.1 °C	-32.2 kcal/mol
GATCGCTGTTGCGATC ((((((....))))))	67.8 °C	-28.7 kcal/mol
GATCGCTTCGGCGATC ((((((....))))))	67.6 °C	-35.6 kcal/mol
GATCGCTTGAGCGATC ((((((....))))))	67.6 °C	-27.6 kcal/mol
GATCGCTTGGCGATC ((((((...))))))	68.8 °C	-41.3 kcal/mol
GATCGCTTGTGCGATC ((((((....))))))	68 °C	-21.5 kcal/mol
GATCGGAAAACCGATC ((((((....))))))	51.2 °C	-35.5 kcal/mol
GATCGGAACACCGATC ((((((....))))))	55.2 °C	-39.9 kcal/mol
GATCGGAACTCCGATC ((((((....))))))	55.2 °C	-45.1 kcal/mol
GATCGGACGTCCGATC ((((((....))))))	62.7 °C	-47.5 kcal/mol
GATCGGACTCCCGATC ((((((....))))))	53.8 °C	-35.3 kcal/mol
GATCGGACTCCGATC ((((((...))))))	55.2 °C	-33.8 kcal/mol
GATCGGAGATCCGATC ((((((....))))))	56 °C	-27.6 kcal/mol

Sequence	Tm [1]	folding enthalpy [2]
GATCGGAGGACCGATC ((((((....))))))	53.3 °C	-31.2 kcal/mol
GATCGGATATCCGATC ((((((....))))))	58.3 °C	-42.9 kcal/mol
GATCGGATCGCCGATC ((((((....))))))	55.8 °C	-32.2 kcal/mol
GATCGGATGACCGATC ((((((....))))))	55.8 °C	-29.8 kcal/mol
GATCGGATTCCCGATC ((((((....))))))	55.5 °C	-36 kcal/mol
GATCGGCAAACCGATC ((((((....))))))	56.5 °C	-36.1 kcal/mol
GATCGGCAACCCGATC ((((((....))))))	54.4 °C	-38.5 kcal/mol
GATCGGCACCCGATC ((((((...))))))	55 °C	-35.9 kcal/mol
GATCGGCAGACCGATC ((((((....))))))	57.5 °C	-38 kcal/mol
GATCGGCAGCCGATC ((((((...))))))	55.2 °C	-50.7 kcal/mol
GATCGGCAGTCCGATC ((((((....))))))	56.7 °C	-37.7 kcal/mol
GATCGGCCCCCCGATC ((((((....))))))	56.1 °C	-37.1 kcal/mol
GATCGGCCCCCGATC ((((((...))))))	56 °C	-44.9 kcal/mol
GATCGGCGAAAGCCATC (((.(((....))))))	35.7 °C	-11 kcal/mol
GATCGGCGCCCCGATC ((((((....))))))	56.8 °C	-39.7 kcal/mol
GATCGGCTACCCGATC ((((((....))))))	54.9 °C	-41 kcal/mol
GATCGGCTTACCGATC ((((((....))))))	57.7 °C	-35.4 kcal/mol
GATCGGCTTTCCGATC ((((((....))))))	58.6 °C	-37 kcal/mol
GATCGGGACCCGATC ((((((...))))))	56.9 °C	-41.2 kcal/mol
GATCGGGATCCGATC ((((((...))))))	55.6 °C	-39.3 kcal/mol
GATCGGGATGCCGATC ((((((....))))))	57.4 °C	-42.1 kcal/mol
GATCGGGCGACCGATC ((((((....))))))	63.1 °C	-44.9 kcal/mol
GATCGGGCGGCCGATC ((((((....))))))	61.8 °C	-57.9 kcal/mol
GATCGGGCTGCCGATC ((((((....))))))	57.1 °C	-46.5 kcal/mol

Sequence	Tm [1]	folding enthalpy [2]
GATCGGGGAAACCCGACC (.(((((....))))).)	43.5 °C	-13.6 kcal/mol
GATCGGGGAAACCCGATC (((((((....)))))))	69 °C	-42.5 kcal/mol
GATCGGGGAAACCTGGTC ((.(.((....)).).))	36.3 °C	-22.6 kcal/mol
GATCGGGGGACCGATC ((((((....))))))	61.9 °C	-36.2 kcal/mol
GATCGGGGGGCCGATC ((((((....))))))	57.3 °C	-53.6 kcal/mol
GATCGGGGGTCCGATC ((((((....))))))	57 °C	-34.3 kcal/mol
GATCGGGGTTCCGATC ((((((....))))))	59 °C	-36.9 kcal/mol
GATCGGGTCTCCGATC ((((((....))))))	59.1 °C	-41.2 kcal/mol
GATCGGTAAGCCGATC ((((((....))))))	58.9 °C	-49.4 kcal/mol
GATCGGTACGCCGATC ((((((....))))))	63.6 °C	-38.6 kcal/mol
GATCGGTATACCGATC ((((((....))))))	64.3 °C	-36.7 kcal/mol
GATCGGTATCCCGATC ((((((....))))))	57.3 °C	-34.5 kcal/mol
GATCGGTCAACCGATC ((((((....))))))	57.5 °C	-39.2 kcal/mol
GATCGGTCCACCGATC ((((((....))))))	60.9 °C	-50 kcal/mol
GATCGGTCTACCGATC ((((((....))))))	62.3 °C	-39.3 kcal/mol
GATCGGTGAGCCGATC ((((((....))))))	60.8 °C	-48.6 kcal/mol
GATCGGTTCTCCGATC ((((((....))))))	60.6 °C	-44.3 kcal/mol
GATCGGTTGACCGATC ((((((....))))))	60.3 °C	-33.9 kcal/mol
GATCGGTTGCCCGATC ((((((....))))))	57.2 °C	-32.5 kcal/mol
GATCGGTTTACCGATC ((((((....))))))	68.6 °C	-37.4 kcal/mol
GATCGTAAGGACGATC ((((((....))))))	53.4 °C	-31.8 kcal/mol
GATCGTAATGACGATC ((((((....))))))	52.8 °C	-34.3 kcal/mol
GATCGTACAACGATC ((((((...))))))	56.5 °C	-37.4 kcal/mol
GATCGTACAGACGATC ((((((....))))))	52.5 °C	-54.1 kcal/mol

Sequence	Tm [1]	folding enthalpy [2]
GATCGTACGAACGATC ((((((....))))))	53.3 °C	-34.3 kcal/mol
GATCGTACGCACGATC ((((((....))))))	55.1 °C	-37.4 kcal/mol
GATCGTAGAAACGATC ((((((....))))))	51.1 °C	-35.2 kcal/mol
GATCGTATAAACGATC ((((((....))))))	54.7 °C	-31.9 kcal/mol
GATCGTATATACGATC ((((((....))))))	56.6 °C	-35.1 kcal/mol
GATCGTATTGACGATC ((((((....))))))	55 °C	-22.8 kcal/mol
GATCGTCAATACGATC ((((((....))))))	54.6 °C	-39.2 kcal/mol
GATCGTCACCACGATC ((((((....))))))	54 °C	-40.9 kcal/mol
GATCGTCACTACGATC ((((((....))))))	55 °C	-46.1 kcal/mol
GATCGTCAGACGATC ((((((...))))))	52.5 °C	-35.2 kcal/mol
GATCGTCAGCACGATC ((((((....))))))	52.6 °C	-27.8 kcal/mol
GATCGTCATCACGATC ((((((....))))))	52.2 °C	-43.8 kcal/mol
GATCGTCATGACGATC ((((((....))))))	61.4 °C	-40.3 kcal/mol
GATCGTCCATACGATC ((((((....))))))	54.8 °C	-41.8 kcal/mol
GATCGTCCGAACGATC ((((((....))))))	55.2 °C	-39.2 kcal/mol
GATCGTCCTACGATC ((((((...))))))	56.5 °C	-38.6 kcal/mol
GATCGTCCTCACGATC ((((((....))))))	53.5 °C	-42.9 kcal/mol
GATCGTCGCCACGATC ((((((....))))))	53.8 °C	-42.1 kcal/mol
GATCGTCGGCACGATC ((((((....))))))	53 °C	-21.4 kcal/mol
GATCGTCTATACGATC ((((((....))))))	54.8 °C	-38.9 kcal/mol
GATCGTCTCAACGATC ((((((....))))))	57.6 °C	-41.6 kcal/mol
GATCGTCTCCACGATC ((((((....))))))	53.7 °C	-38.1 kcal/mol
GATCGTCTCGACGATC ((((((....))))))	65.3 °C	-40.9 kcal/mol
GATCGTCTGCACGATC ((((((....))))))	55.3 °C	-38.3 kcal/mol
